The source made the active and inactive calls. The rule behind the calls is not given here.
Columns and labels:
PC-3 = assay: Cytotoxicity against human PC3 assessed as inhibition of cell growth incubated for 48 hrs by resazurin reduction test; assay type: functional, cell-based; conditions: PC-3, 48 h
Procedure, shortened: (§1)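 Monolayers grown in MEM with 10% fetal calf serum, pyruvate, vitamins, non-essential amino acids and gentamicin at 37 °C, 5% CO2. Cells were seeded at 5×10^3/well and left 16 h to adhere. Compounds were added from DMSO stocks (final 0.5% DMSO) for 48 h continuous exposure, in triplicate. Resazurin 25 μg/mL was then added for 1 h and fluorescence read at 530/590 nm. IC50 was taken from concentration–cell number curves as % of control after blank subtraction.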

Fibroblast = assay: Cytotoxicity against human fibroblasts assessed as inhibition of cell growth incubated for 48 hrs by resazurin reduction test; assay type: cell-based; procedure, shortened: as §1
M4Beu cell line = assay: Cytotoxicity against human M4Beu assessed as inhibition of cell growth incubated for 48 hrs by resazurin reduction test; assay type: functional, cell-based; procedure, shortened: as §1
PA-1 = assay: Cytotoxicity against human PA1 assessed as inhibition of cell growth incubated for 48 hrs by resazurin reduction test; assay type: functional, cell-based; conditions: PA-1, 48 h; procedure, shortened: as §1
A549 = assay: Cytotoxicity against human A549 assessed as inhibition of cell growth incubated for 48 hrs by resazurin reduction test; assay type: functional, cell-based; conditions: A549, 48 h; procedure, shortened: as §1
MCF7 = assay: Cytotoxicity against human MCF7 assessed as inhibition of cell growth incubated for 48 hrs by resazurin reduction test; assay type: functional, cell-based; conditions: MCF7, 48 h; procedure, shortened: as §1
A549 (Homo sapiens) [1] = assay: Cytotoxicity against human A549 assessed as inhibition of cell growth up to 200 uM incubated for 48 hrs in presence of 50 uM chlorambucil by resazurin reduction test
A549 (Homo sapiens) [2] = assay: Cytotoxicity against human A549 assessed as inhibition of cell growth up to 200 uM incubated for 48 hrs in absence of 50 uM chlorambucil by resazurin reduction test

Structure (SMILES)	IC50 (PC-3)	IC50 (Fibroblast)	IC50 (M4Beu cell line)	IC50 (PA-1)	IC50 (A549)	IC50 (MCF7)	growth inhibition (GI) (A549 (Homo sapiens) [1])	growth inhibition (GI) (A549 (Homo sapiens) [2])
CC(=O)OC[C@H]1O[C@@H](Oc2ccc(NC(=O)CNC(=O)CNC(=O)CCCc3ccc(N(CCCl)CCCl)cc3)cc2)[C@H](F)[C@@H](OC(C)=O)[C@@H]1OC(C)=O	20 µM	> 50 µM	> 50 µM	4 µM	> 50 µM	32 µM	–	–
CC(=O)OC[C@H]1O[C@@H](NC(=O)COC(=O)CCCc2ccc(N(CCCl)CCCl)cc2)[C@H](F)[C@@H](OC(C)=O)[C@@H]1OC(C)=O	> 50 µM	> 50 µM	> 50 µM	3.8 µM	15 µM	> 50 µM	–	–
CC(=O)OC[C@H]1O[C@@H](NC(=O)c2ccc(OC(=O)CCCc3ccc(N(CCCl)CCCl)cc3)cc2)[C@H](F)[C@@H](OC(C)=O)[C@@H]1OC(C)=O	> 50 µM	> 50 µM	> 50 µM	4 µM	19 µM	> 50 µM	–	–
OC[C@H]1OC(O)[C@H](F)[C@@H](O)[C@@H]1O (stereo partly drawn)	–	–	–	–	–	–	Active	Active
CC(=O)OC[C@H]1O[C@@H](OC(=O)Nc2ccc(NC(=O)CNC(=O)CCCc3ccc(N(CCCl)CCCl)cc3)cc2)[C@H](F)[C@@H](OC(C)=O)[C@@H]1OC(C)=O	4.9 µM	21 µM	31 µM	1.3 µM	9 µM	15 µM	–	–
CC(=O)OC[C@H]1O[C@@H](Oc2ccc(NC(=O)CC(=O)NCCCc3ccc(N(CCCl)CCCl)cc3)cc2)[C@H](F)[C@@H](OC(C)=O)[C@@H]1OC(C)=O	8 µM	> 50 µM	13.8 µM	2 µM	> 50 µM	14 µM	–	–
CC(=O)OC[C@H]1O[C@@H](OC(=O)c2ccc(NC(=O)CCCc3ccc(N(CCCl)CCCl)cc3)cc2)[C@H](F)[C@@H](OC(C)=O)[C@@H]1OC(C)=O	4 µM	4 µM	6 µM	0.45 µM	1.7 µM	6 µM	–	–
CC(=O)OC[C@H]1OC(OC(C)=O)[C@H](F)[C@@H](OC(C)=O)[C@@H]1OC(C)=O (stereo partly drawn)	–	–	–	–	–	–	Active	Active
CC(=O)OC[C@H]1O[C@@H](NC(=O)c2ccc(NC(=O)CNC(=O)CCCc3ccc(N(CCCl)CCCl)cc3)cc2)[C@H](F)[C@@H](OC(C)=O)[C@@H]1OC(C)=O	6 µM	8 µM	17.8 µM	13 µM	30 µM	7 µM	–	–
CC(=O)OC[C@H]1O[C@@H](OC(=O)NCC(=O)Nc2ccc(NC(=O)CCCc3ccc(N(CCCl)CCCl)cc3)cc2)[C@H](F)[C@@H](OC(C)=O)[C@@H]1OC(C)=O	6.5 µM	10 µM	18 µM	0.8 µM	13 µM	13 µM	–	–
CC(=O)OC[C@H]1O[C@@H](Oc2ccc(NC(=O)c3ccc(NC(=O)CCCc4ccc(N(CCCl)CCCl)cc4)cc3)cc2)[C@H](F)[C@@H](OC(C)=O)[C@@H]1OC(C)=O	2.1 µM	3 µM	3 µM	–	6 µM	3.4 µM	–	–
CC(=O)OC[C@H]1O[C@@H](Oc2ccc(NC(=O)COC(=O)CCCc3ccc(N(CCCl)CCCl)cc3)cc2)[C@H](F)[C@@H](OC(C)=O)[C@@H]1OC(C)=O	> 50 µM	32.5 µM	> 50 µM	7.6 µM	39 µM	> 50 µM	–	–
CC(=O)OC[C@H]1O[C@@H](OC(=O)Nc2ccc(OC(=O)CCCc3ccc(N(CCCl)CCCl)cc3)cc2)[C@H](F)[C@@H](OC(C)=O)[C@@H]1OC(C)=O	> 50 µM	> 50 µM	> 50 µM	6 µM	22 µM	> 50 µM	–	–
CC(=O)OC[C@H]1O[C@@H](Oc2ccc(NC(=O)CNC(=O)CCCc3ccc(N(CCCl)CCCl)cc3)cc2)[C@H](F)[C@@H](OC(C)=O)[C@@H]1OC(C)=O	7 µM	17 µM	15 µM	1.5 µM	–	16 µM	–	–
CC(=O)OC[C@H]1O[C@@H](OC(=O)NCC(=O)Nc2ccc(OC(=O)CCCc3ccc(N(CCCl)CCCl)cc3)cc2)[C@H](F)[C@@H](OC(C)=O)[C@@H]1OC(C)=O	> 50 µM	32 µM	30 µM	9 µM	39 µM	39.5 µM	–	–
O=C(O)CCCc1ccc(N(CCCl)CCCl)cc1 [CHLORAMBUCIL]	> 100 µM	–	–	–	–	–	–	–
CC(=O)OC[C@H]1O[C@@H](NC(=O)CC(=O)NCCCc2ccc(N(CCCl)CCCl)cc2)[C@H](F)[C@@H](OC(C)=O)[C@@H]1OC(C)=O	5 µM	13 µM	12 µM	0.4 µM	8 µM	9 µM	–	–
CC(=O)OC[C@H]1O[C@@H](OC(=O)Nc2ccc(NC(=O)CCCc3ccc(N(CCCl)CCCl)cc3)cc2)[C@H](F)[C@@H](OC(C)=O)[C@@H]1OC(C)=O	3.6 µM	> 50 µM	29 µM	1.2 µM	2 µM	35 µM	–	–
